Compound activity (PubChem)
HTRA1 inh: inhibitors of human serine peptidase HTRA1 | Q92743 | recombinant HTRA1, FP-rhodamine activity-based probe, fluorescence polarization | inhibition, % at 5.96 µM | actives 0.5% (n = 340,000) | AID 504803; in the data active = inhibition above about 36%;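 also: 0% = enzyme with DMSO and 100% = wells lacking enzyme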
Tn6 DDE FP: inhibitors of Tn6 peptide binding to human fibrin DD(E) | P02675 | inhibition, % at 8.3 µM | actives 0.21% (n = 370,000) | Fibrin DD(E) TRITC-Tn6 fluorescence polarization displacement;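 active = inhibition above a per-campaign cutoff: mean of compounds within control limits plus 3 SD, cut at about 15% in these data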;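 also: 0% = median of all compound wells on the plate and 100% = blocking peptide control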
TCR CD3 inh: inhibitors of human TCR-CD3 interaction. TAMRA-labeled TCR probe fluorescence, biochemical. inhibition, % at 9.4 µM. actives 0.37% (n = 360,000); in the data active = inhibition above about 19%;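 also: recombinant mutant TCR 2C K166C tagged with TAMRA read by polarization; 0% = receptor in buffer alone and 100% = receptor with positive control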
SIAE inh: blocks human sialic acid acetylesterase | Q9HAT2 | SIAE FP-Rh probe binding, fluorescence polarization | AID 1053197 | actives 0.69% (n = 370,000) | inhibition, % at 9.66 µM;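 active = inhibition above a cutoff: mean of compounds within the control limits plus 3 SD of those, cut at about 17% in these data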;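 also: 0% = plate median of compound wells and 100% = probe without SIAE protein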
Tn7 DDE FP: disrupts Tn7 cyclic peptide binding to fibrin D-Dimer-E complex. actives 0.13% (n = 370,000). P02675. FP displacement of FITC-Tn7 peptide from fibrin DD(E); 0% = median of compound wells per plate. inhibition, % at 8.3 µM;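 active = inhibition above the mean of compounds falling within the control limits plus 3 SD of them, cut at about 14% in these data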;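 also: 0% = plate median of compound wells and 100% = 10 µM Aha-Tn7 peptide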
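Assay system: Fibrin-DD(E) protein isolated from polymerized human fibrin clots; read-out basis: percent inhibition; medium: Tris/NaCl/CaCl2 buffer, pH 7.8; signal: FP measurement; incubation: 10 min plus 3 h, room temperature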
mABHD4 FP: ABHD4 (mouse) inhibition, primary FP screen; purified mABHD4, FP-Rh probe fluorescence polarization; inhibition, % at 8.92 µM; actives 0.54% (n = 370,000); AID 720543;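 active = inhibition exceeding the mean over every tested compound plus 3 SD, cut at about 30% in these data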;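 also: 0% = plate median of compound wells and 100% = S159A mutant with DMSO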
Target sequence (Q8VD66 whole entry, looked up): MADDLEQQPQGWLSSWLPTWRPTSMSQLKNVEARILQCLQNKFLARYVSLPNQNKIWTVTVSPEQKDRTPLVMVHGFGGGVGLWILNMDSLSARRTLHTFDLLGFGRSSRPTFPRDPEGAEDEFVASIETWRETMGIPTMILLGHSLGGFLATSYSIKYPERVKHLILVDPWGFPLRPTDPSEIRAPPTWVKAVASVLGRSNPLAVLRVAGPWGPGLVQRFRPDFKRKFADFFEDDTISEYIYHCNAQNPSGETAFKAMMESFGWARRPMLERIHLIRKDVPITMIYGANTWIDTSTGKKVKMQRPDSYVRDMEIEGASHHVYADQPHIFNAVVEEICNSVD
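assay system = mABHD4 protein | compound dosing = single nominal dose of 8.92 µM, 0.89% DMSO final | read-out basis = percent inhibition of probe binding, normalized to plate controls | schedule = Enzyme–compound pre-incubation 45 min, then probe 60 min, both 25 °C | detection = fluorescence polarization, excitation 525 nm, emission 598 nm, BODIPY TMR filters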
SIAE inh conf: confirmation of human SIAE inhibitors | shares compounds with SIAE inh | SIAE FP-Rh activity-based probe, fluorescence polarization | inhibition, % at 9.66 µM | actives 13% (n = 2,300) | AID 1117263;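 active = mean inhibition of the replicates above the hit cutoff set in the primary screen, cut at about 17% in these data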;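 also: 0% = SIAE with DMSO and probe and 100% = probe without SIAE; inhibitors lower polarization as more probe stays unbound to SIAE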
* = called active by the depositor; . = not tested or not shown. Most compounds without a hit are left out; they make up all but 1.8% or so of the library.

SMILES | HTRA1 inh | Tn6 DDE FP | TCR CD3 inh | SIAE inh | Tn7 DDE FP | mABHD4 FP | SIAE inh conf
Cc1ccc(S(=O)(=O)N(C)c2ccccc2C(=O)N2CCCC2)cc1 | 5 | 6 | 2 | 17* | 1 | 4 | 5
COc1ccc(NC(=S)Nc2ccccc2)cc1 | 4 | 10 | 1 | 10 | 6 | 1 | .
O=C(CN1CCN(Cc2ccccc2Cl)CC1)N/N=C\c1ccccc1F | . | 2 | . | -4 | -1 | -8 | .
CN(/N=C/c1ccc(O)cc1O)c1nc(-c2ccccc2)cc(-c2ccccc2)n1 | 18 | -3 | -5 | 20* | -3 | 1 | 6
CCCCC(CCC(=O)Nc1cccc([N+](=O)[O-])c1)C(=O)O (stereo not drawn) | 8 | 6 | 2 | -1 | 0 | 10 | .
COc1cc(/C=N/NC(=O)CCn2c3ccccc3c3ccccc32)ccc1O | -11 | 0 | 0 | 18* | 4 | -6 | 12
O=C(CCNC(=O)c1ccco1)Nc1ccccc1OC(F)F | 8 | -3 | 2 | 5 | 5 | 1 | .
CN(c1ccc(NC(=O)CCc2c[nH]c3ccccc23)cc1)c1ccccn1 | . | 0 | -3 | 27* | 3 | -1 | 22*
CN(C)CCN(C(=O)C1CCN(S(=O)(=O)c2cccs2)CC1)c1nc2c(F)cccc2s1 | 0 | 1 | -3 | 19* | -11 | 4 | -1
COc1ccc(O)c(C=Nc2cc(NC(C)=O)c(Cl)cc2Cl)c1 | -1 | 6 | -7 | 18* | -4 | -5 | 1
O=[N+]([O-])c1ccc(N/N=C/c2ccccc2O)cc1 | 7 | -21 | -5 | 40* | -6 | 9 | -3
COCCNc1nc(Oc2ccc(NC(C)=O)cc2)c2sc(-c3ccccc3)cc2n1 | . | 6 | 5 | -10 | -7 | -7 | .
Cc1ccc(-n2c(SCC(=O)c3ccc(F)cc3)nnc2-c2cccnc2)cc1 | . | -2 | . | 0 | 0 | -1 | .
Cc1nc2c(ccc3nc(NC(=O)c4ccc5c(c4)OCCO5)sc32)s1 | -38 | 6 | -1 | -43 | -1 | -10 | .
Cc1csc(=O)n1CC(=O)OCC(=O)NC(C)c1ccc(F)cc1 (stereo not drawn) | 5 | 6 | -3 | 19* | 0 | 0 | 3
COC(=O)C(NC(=O)c1ccco1)(Nc1ccc(Br)cn1)C(F)(F)F (stereo not drawn) | -4 | -6 | -14 | 22* | 5 | 2 | 0
CC(C)C[C@H]1CN([C@@H](CC(C)C)CN2CCC[C@H]2CN2C(=O)C(=O)NC[C@@H]2Cc2ccc(O)cc2)C(=O)C(=O)N1CCc1ccccc1 | . | 4 | -9 | 20* | 3 | 8 | 10
CCN(CC)c1ccc(/C=N/NC(=O)c2nnn(-c3nonc3N)c2-c2ccc(C)cc2)cc1 | 1 | 11 | -2 | 25* | -3 | 1 | 4
CC(=O)NC(c1ccco1)c1cc(Cl)c2ccccc2c1O (stereo not drawn) | -1 | 0 | -8 | 11 | 2 | 8 | .
COc1ccccc1Nc1ccc(NC(=O)c2cccc([N+](=O)[O-])c2C)cc1 | 20 | -10 | -5 | 18* | -2 | 5 | 5
O=C(N[C@H](Cc1ccccc1)C(=O)N1CCN(CC(=O)N2CCCC2)CC1)[C@H]1O[C@@H](n2ccc(=O)[nH]c2=O)[C@H](O)[C@@H]1O | . | 1 | 3 | 47* | 4 | -1 | 43*
CC1(NC(=O)Nc2cccc3ccccc23)CCS(=O)(=O)C1 (stereo not drawn) | 4 | -7 | 3 | 22* | 0 | -10 | 1
CCOC(=O)N/N=C/c1cn(Cc2ccc(Cl)cc2)c2ccccc12 | -9 | 0 | 3 | 18* | -6 | -2 | -4
O=C(c1ccc(F)cc1Cl)N1CCCC(c2nc(-c3cccs3)no2)C1 (stereo not drawn) | . | 5 | . | -2 | -2 | 1 | .
CCCN1CCCCC(NC(=O)COCc2ccccc2)C1=O (stereo not drawn) | . | -2 | -7 | -1 | 9 | -11 | .
SMILES | HTRA1 inh | Tn6 DDE FP | TCR CD3 inh | SIAE inh | Tn7 DDE FP | mABHD4 FP | SIAE inh conf
Cc1ccc(Nc2nc(N/N=C/c3c[nH]c4ccccc34)nc(N3CCOCC3)n2)cc1 | 25 | -17 | -5 | 28* | -12 | 11 | 9
CCOc1c(Br)cc(CNC2CCCCCCC2)cc1OC | 4 | 6 | -2 | 0 | 5 | 9 | .
Cc1nccn1-c1ccc(NC(=O)[C@@H](Cc2ccccc2)NC(=O)[C@H]2O[C@@H](n3ccc(=O)[nH]c3=O)[C@H](O)[C@@H]2O)cc1 | . | 2 | 4 | 54* | -6 | -19 | 44*
COc1ccc(C(=O)O)nc1C | -2 | 1 | -2 | 21* | 7 | 5 | 6
OC1C2CN3CCN(C2)CC1(Cc1ccccc1)C3 (stereo not drawn) | 2 | 2 | 12 | 21* | 0 | 4 | -2
COc1ccc(/C=C(\C#N)C(=O)Nc2cccc3ncccc23)cc1OC | 4 | -4 | 1 | -1 | 0 | -1 | .
C[n+]1cc(C(O)(c2ccccc2)c2ccccc2)n2ccccc21 | . | 7 | . | 2 | -2 | -2 | .
CC(C)C1=CC2C3C(=O)N(c4ccccc4)C(=O)C3C1C(=O)C2(C)O (stereo not drawn) | . | 2 | 7 | 21* | 1 | 2 | 3
CCCc1ccc(-c2cc(NC(=O)Cc3c(C)[nH]c4ccccc34)ccc2Nc2cccnc2)cc1 | . | -3 | -3 | 9 | -10 | 25 | .
CN(c1ccc(NC(=O)Cc2cn(C)c3ccccc23)cc1)c1ccccn1 | . | -7 | -7 | 29* | -6 | 3 | 29*
Cc1ccc(C(=O)COC(=O)c2cccc(NC(=O)c3ccc([N+](=O)[O-])cc3[N+](=O)[O-])c2)cc1 | 6 | -2 | -1 | 21* | 3 | -57 | -29
Cc1cc(C(=O)O[C@H]2CCC[C@@]3(C(=O)N(Cc4ccccc4)c4ccccc43)[C@H]2NC(=O)CCc2ccccc2)no1 | . | 2 | . | -2 | -3 | -9 | .
Cc1c(C(=O)Nc2ccccc2)c2ccc(C(F)(F)F)cc2n1O | . | -3 | 4 | 25* | 12 | -5 | 29*
COc1cc(/C=N/NC(=O)C2COc3ccccc3O2)ccc1O (stereo not drawn) | 3 | -5 | 0 | 20* | 2 | 3 | 8
COc1ccc(C(=O)Nc2ccc3c(c2)OCCO3)c(OC)c1 | -1 | 4 | -5 | 6 | 5 | -6 | .
Cc1cc([N+](=O)[O-])nn1Cc1ccc(C(=O)N/N=C/c2ccc(O)cc2O)cc1 | 11 | 3 | 10 | 19* | 5 | 12 | 5
Cc1ccccc1Cn1c(=N)n(CC(=O)c2ccco2)c2ccccc21 | -5 | 8 | 3 | 22* | 3 | 6 | 3
CN1Cc2nnn(Cc3ccccc3)c2-c2ccccc2S1(=O)=O | . | 1 | . | 5 | 0 | 2 | .
NS(=O)(=O)c1cccc(NC(=O)CC2(CC(=O)O)CCCC2)c1 | 2 | 2 | 2 | 36* | 4 | 4 | -1
CC(=O)N1CCN(c2ccc(NCc3ccccc3)cc2)CC1 | 34 | 8 | 5 | 28* | -5 | 29 | 0
CN(C)c1ccc(N=Cc2nc(-c3ccccc3)oc2O)cc1 | 1 | -7 | 1 | 18* | -2 | 1 | 15
